NS3 helicase inh: blocks Hepatitis C virus NS3 helicase unwinding; hit rate 0.56% among 290,000; NS3 helicase DNA unwinding, Cy5 molecular beacon fluorescence; inhibition, % at 10.9 µM;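 active means inhibition above the mean of all tested compounds plus 3 SD, set per campaign, cut at about 35% in these data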;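 further: 0% = DMSO wells and 100% = thioflavine S control wells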
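test system = hepatitis C virus NS3 helicase domain fragment enzyme | reagent = annealed dual-labelled DNA beacon duplex, ATP-started | times = 1 h at 25 °C | detection = Cy5 fluorescence, 0 and 60 min reads | read-out basis = percent inhibition from t60/t0 fluorescence ratio | control set = DMSO and thioflavine S | replication = one well per compound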
SUMO1-SIM PPI: modulators of human SUMO1-mediated protein-protein interactions. SUMO1 binding to a labelled peptide, TR-FRET, 1 h. inhibition, % at 20 µM. P63165. hit rate 0.33% among 360,000; in the data active means inhibition above about 37%
DSG3 Ab inh: inhibitors of pemphigus antibody binding to human desmoglein-3; DSG3-coupled beads, scFv-anti-DSG3-GFP binding, flow cytometry; hits give low values; hit rate 0.48% among 310,000; AID 588358; binding (percent of control), % at 10 µM;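 active means binding more than 3 SD below its plate's average and above zero; inconclusive means below that plate limit but binding exactly zero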;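 further: hits lower antibody fragment binding to DSG3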
UHRF1 MBD2 ctr: UHRF1 methyl-DNA binding inhibition; AID 687016; hit rate 0.75% among 370,000; inhibition, % at 4.4 µM; UHRF1 binding to methylated oligo, TR-FRET; Q96T88; in the data active means inhibition above about 21%;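 further: UHRF1 SRA domain binding a hemimethylated CpG hairpin DNA probe; 0% = median of test compound wells and 100% = reference inhibitor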
Target sequence (Q96T88 whole entry, looked up, the tested form may be a part): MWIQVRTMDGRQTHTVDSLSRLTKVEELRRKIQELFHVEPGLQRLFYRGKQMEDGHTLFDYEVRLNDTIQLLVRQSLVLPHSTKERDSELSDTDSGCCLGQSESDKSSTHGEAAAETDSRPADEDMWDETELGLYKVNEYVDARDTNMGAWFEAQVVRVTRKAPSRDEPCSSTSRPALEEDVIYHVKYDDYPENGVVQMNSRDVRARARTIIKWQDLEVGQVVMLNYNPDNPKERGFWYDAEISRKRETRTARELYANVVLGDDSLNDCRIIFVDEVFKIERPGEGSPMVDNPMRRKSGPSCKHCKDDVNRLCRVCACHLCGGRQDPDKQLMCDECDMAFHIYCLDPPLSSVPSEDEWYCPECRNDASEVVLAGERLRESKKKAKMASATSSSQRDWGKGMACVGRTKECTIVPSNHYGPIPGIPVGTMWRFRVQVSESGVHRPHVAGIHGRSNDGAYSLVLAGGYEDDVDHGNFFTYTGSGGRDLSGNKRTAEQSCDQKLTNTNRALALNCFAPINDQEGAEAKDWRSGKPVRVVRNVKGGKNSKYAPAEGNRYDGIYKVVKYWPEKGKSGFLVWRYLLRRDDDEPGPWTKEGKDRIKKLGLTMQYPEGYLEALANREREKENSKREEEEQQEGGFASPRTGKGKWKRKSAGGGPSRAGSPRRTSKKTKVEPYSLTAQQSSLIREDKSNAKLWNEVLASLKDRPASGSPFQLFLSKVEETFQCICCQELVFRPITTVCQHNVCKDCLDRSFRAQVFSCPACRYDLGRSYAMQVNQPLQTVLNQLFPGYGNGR
DNMT1 block: inhibitors of human DNMT1. P26358. DNMT1 molecular beacon, Hinp1I cleavage, fluorescence. inhibition (reported as % activation of signal), % at 10 µM. hit rate 0.83% among 360,000; in the data active means inhibition above about 50%
MBD2 inh: MBD2-methylated oligo binding inhibition | TR-FRET, MBD2 binding to methylated oligonucleotide | Q9UBB5 | hit rate 0.31% among 370,000 | inhibition, % at 4.4 µM; in the data active means inhibition above about 13%
The depositor's hits bear a star; ? = inconclusive; nt = not tested or not shown. An excerpt weighted towards active compounds, which were near 2.5% of everything screened.

SMILES	NS3 helicase inh	SUMO1-SIM PPI	DSG3 Ab inh	UHRF1 MBD2 ctr	DNMT1 block	MBD2 inh
Cc1oc(-c2cccc(C(F)(F)F)c2)nc1CN1CCC[C@H]1CO	1	-1	107	2	-2	-2
CC1=CC(=O)c2ccccc2C1=O	16	-30	110	-1	-21	-6
O=C(N/N=C/c1cc(Br)c(Br)s1)c1ccncc1	14	-14	117	-1	-2	-9
CC(C)N1CCc2c(sc(NC(=S)NC(=O)c3ccccc3)c2C#N)C1	-53	-18	94	15	-3	21*
Cc1cc(C)cc(Cn2cc(CN3CC(N4CCN(C)CC4)CS3(=O)=O)nn2)c1 (stereo not given)	nt	-5	nt	24*	nt	5
Cn1c(=O)n(C)c2cc(NS(=O)(=O)c3cccs3)ccc21	2	2	100	0	0	-4
O=C(O)Cc1sc(N/N=C\c2ccccc2)nc1-c1ccccc1	20	5	83	-5	90*	2
COc1c(-c2ccc(O)cc2)oc2cc(O)cc(O)c2c1=O	nt	3	107	28*	19	11
CCOC(=O)c1ccsc1NC(=O)CCS(=O)(=O)c1ccccc1	20	1	nt	2	0	-3
CC(=O)Nc1ccc(NC(=O)c2cc(-c3ccc(C)cc3O)n[nH]2)cc1	1	74*	106	-2	-6	0
CC(C)[C@H]1CN=C2N(C[C@H](C)NC(=O)CCC3CCCCC3)[C@H](Cc3ccc(O)cc3)CN21	nt	53*	98	3	-1	3
CC1CCCC(NC(=O)CCCCCn2c(=S)[nH]c3ccsc3c2=O)C1C (stereo not given)	nt	1	107	0	6	-5
CC(=O)Nc1c(C)nn(C(C)=O)c1C	0	-1	98	14	-4	4
CC(=O)c1nn(-c2ccccc2)cc1C(=O)c1ccc(C)cc1	nt	2	102	9	9	5
COC(=O)c1[nH]c2cccc(OC)c2c1NC(=O)CCN1CCN(c2ccccc2OC)CC1	-13	-1	100	-2	0	-4
O=C(Nc1nc(-c2cc(Cl)sc2Cl)cs1)c1ccc(Br)s1	-4	-1	100	2	26	21*
CCOc1ccccc1NCc1cc(=O)oc2cc(C)c(O)cc12	9	-4	86*	2	0	5
CC(C)C(=O)N[C@H]1CCC2C3CC=C4C[C@@H](O)CC[C@]4(C)C3CC[C@@]21C (stereo not given in full)	nt	7	92	2	-3	-1
CN(C)C1=NC[C@H](Cc2ccccc2)N1CCCC1CCCCC1	nt	-4	106	-1	7	6
COC1=C(Br)C(=O)c2ncccc2C1=O	nt	49*	nt	10	91*	-10
O=C(Nc1cccc(Br)c1)C1CCCC1	nt	0	109	-1	2	2
O=C1Nc2ccc(Br)cc2/C1=N\N=C\C1=C(N2CCOCC2)C(=C/c2ccccc2)/CC1	nt	-18	86*	-2	-20	1
COc1ccc(NC(=O)c2ccccc2F)cc1Cl	-3	-1	104	0	-2	5
CCOc1cc(/C=N\NC(=O)C2C(=O)NCC2c2ccccc2)ccc1OC (stereo not given)	3	-9	128	-3	0	-6
COc1ccc2nc3cc(Cl)ccc3c(Nc3ccc(O)c(CN4CCN(C)CC4)c3)c2c1	nt	-65	88	19	68*	7
SMILES	NS3 helicase inh	SUMO1-SIM PPI	DSG3 Ab inh	UHRF1 MBD2 ctr	DNMT1 block	MBD2 inh
CCS(=O)(=O)NCC(c1cccnc1)N1CCN(c2ccc(OC)cc2)CC1 (stereo not given)	-5	3	101	22*	-7	3
COc1cc(-c2nnc(SCc3cc(=O)oc4cc(O)c(O)cc34)o2)cc(OC)c1OC	15	30	97	52*	64*	29*
O=C(Nc1cc([N+](=O)[O-])ccc1O)c1cccc(C(=O)Nc2cc([N+](=O)[O-])ccc2O)c1	6	56*	119	-3	-3	6
CCn1cc(C2=NOC(C(=O)Nc3ccccc3C(=O)OC)C2)c(C)n1 (stereo not given)	10	0	95	nt	-1	nt
O=C(NN1CC(C(=O)OCc2ccccc2F)CC1=O)c1ccccc1 (stereo not given)	4	1	109	22*	-2	5
Cc1nc2ccc(S(=O)(=O)NCC(=O)NCc3ccc(Cl)cc3)cc2s1	-7	1	100	-1	4	-1
CCOc1ccc(NC(=O)c2ccc(NC(=O)c3ccc(NC(N)=O)cc3)cc2)cc1	nt	30	nt	0	56*	-3
S=c1[nH]nc(COc2ccccc2)n1/N=C/C=C/c1ccccc1	-2	-8	102	3	8	3
CCn1c(SCC(=O)Nc2cccc(NC(C)=O)c2)nnc1-c1ccco1	1	-4	95	2	0	2
CCOC(=O)c1ccc(NC(=O)COc2ccc(CNCCO)cc2OCC)cc1	-15	-3	103	102*	-5	4
NC(=O)C1CCN(C(=O)c2ccc(NS(=O)(=O)c3ccc(F)cc3)cc2)CC1	nt	6	104	-1	0	-1
CSc1nc2nccc(-c3ccc4c(c3)OCO4)n2n1	-8	-19	104*	-3	3	3
CC(=O)Nc1cccc(NC(=O)CSc2ccc(C(F)(F)F)cc2[N+](=O)[O-])c1	2	-10	84*	0	-7	-3
O=C(N/N=C/c1cc2c(cc1Cl)OCO2)c1cccc(Br)c1	-11	-13	100	39*	-2	2
Cc1cccc(C)c1NC(=O)CN(C1CCCCC1)S(C)(=O)=O	-2	2	102	28*	1	0
O=C1CCCN1CC1CCCN(Cc2nc(COc3ccccc3)no2)C1 (stereo not given)	1	-1	126	23*	5	2
Cc1ccc(/C=C/c2nnc(-c3cccs3)o2)cc1	-19	-9	70*	-2	1	-4
O=C(CSc1ccc(-c2cccs2)nn1)Nc1ccccc1	6	-9	107	-1	-2	8
COc1ccc(C2=NS(=O)(=O)N(C)C(C(=O)NC3CCCC3)=C2)cc1	18	-21	104	0	-2	2
Cc1cc(NC(=O)c2ccccc2)nc2c1c(=O)oc1ccccc12	-16	52*	99	-4	1	-1
Cc1ccc(CNC(=O)C2CC(=O)N(C3CCCCCC3)C2)cc1 (stereo not given)	-12	2	111	37*	-7	2
COc1ccccc1NS(=O)(=O)c1ccc(C(=O)N2CCCCCC2)cc1	nt	2	nt	-1	4	-3
COC(=O)c1cc2c(n1S(=O)(=O)c1ccc(C)cc1)C(=O)C(=O)c1[nH]cc(C(=O)OCc3ccccc3)c1-2	nt	-4	79	nt	82*	nt
N#Cc1c(-c2ccccc2)cc(-c2ccccc2)nc1Br	-7	5	123	-1	10	1
COc1ccccc1OCCCCOc1ccccc1F	-10	0	102	1	1	1

Screens from PubChem.
